Common to all, as to format: functional, cell-based
For one assay, the system named is A549. Kind of assay: Cytotoxicity against human A549 cells after 24 hrs by MTT assay. The settings on record: A549, 24 h. The procedure, abridged: (§1)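 Cells plated 24 h before treatment, then exposed continuously to a range of compound concentrations for 24 h. MTT added and incubated 4 h at 37 °C under 5% CO2. Absorbance read at 570 nm. IC50 taken from plotted results with untreated cells set at 100%. Run at least three times; means ± SD of triplicates.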
On the technique in general: Tetrazolium assays rely on reduction of a dye to a coloured formazan, in cell work by metabolically active cells.

A short description of assay [1]: Cytotoxicity against human A172 cells after 24 hrs by MTT assay. The settings on record: A 172, 24 h. The procedure, abridged:
as §1

The next assay deals with DU-145. Nature of the assay: Cytotoxicity against human DU145 cells after 24 hrs by MTT assay. The settings on record: DU-145, 24 h. Summed up: as §1
A short description of assay [2]: Cytotoxicity against rat PC12 cells after 24 hrs by MTT assay. The settings on record: PC-12, 24 h. Summed up:
as §1

In the next assay the test system is NCI-H292. Nature of the assay: Cytotoxicity against human NCI-H292 cells after 24 hrs by MTT assay. The settings on record: NCI-H292, 24 h. The procedure, abridged:
as §1

A further assay relates to NCI-H1299. Kind of assay: Cytotoxicity against human NCI-H1299 cells after 24 hrs by MTT assay. The settings on record: NCI-H1299, 24 h. The procedure, abridged:
as §1

A further assay relates to PC-3. Kind of assay: Cytotoxicity against human PC3 cells after 24 hrs by MTT assay. The settings on record: PC-3, 24 h. Summed up:
as §1

A word on the IC50: it is the concentration needed to halve the response being measured. A high value points to weaker potency in that assay. Regarding `CC(=O)O[C@@]1(C)CCC(=O)[C@@H](C)CCC[C@]2(C)O[C@H]2C(=O)C(=C(C)C)CC1`, the IC50 in the assay with A549 is 31.1 µM; in assay [1], 23.1 µM; with DU-145 it was 43.7 µM; in assay [2], 24.5 µM; in the assay on NCI-H292, 21.4 µM; in the assay on NCI-H1299, 17.2 µM. This molecule also yielded an IC50 with PC-3 of 24.3 µM.

In the case of `CC(=O)O[C@@]1(C)CCC(=O)[C@H](C)CCC[C@]2(C)O[C@H]2C(=O)C(=C(C)C)CC1`, the 50% inhibitory concentration (IC50) in the assay with A549 is above 50 µM; in assay [1], 31.9 µM; in the assay with DU-145, above 50 µM; in assay [2], 43.8 µM; with NCI-H292, 38.9 µM; with NCI-H1299, 19.5 µM. Further, half-maximal inhibition in the assay with PC-3 (IC50) required 44.9 µM.

Take `CC(=O)O[C@@]1(C)CCC(=O)/C(C)=C/CC[C@]2(C)O[C@H]2C(=O)C(=C(C)C)CC1`: the IC50 with A549 was above 50 µM; in assay [1], 37.3 µM; in the assay on DU-145, above 50 µM; in assay [2], 40.6 µM; with NCI-H292, 48.7 µM; in the assay with NCI-H1299 it was 40.3 µM. For the same molecule, in the assay with PC-3, the half-maximal inhibitory concentration (IC50) was above 50 µM.

With `CC(=O)O[C@]1(C)CCC(=C(C)C)C(=O)[C@@H]2O[C@@]2(C)CC/C=C(\C)[C@H](O)CC1`, the concentration for half-maximal inhibition (IC50) is 21.5 µM in the assay on A549; above 50 µM in assay [1]; above 50 µM in the assay on DU-145; 30.2 µM in assay [2]; above 50 µM in the assay with NCI-H292; 20.9 µM in the assay on NCI-H1299. This molecule showed a 50% inhibitory concentration (IC50) with PC-3 above 50 µM.

With `CC(=O)O[C@@]1(C)C/C=C2\O[C@H](C[C@@H]2C)C[C@]2(C)O[C@H]2C(=O)C(=C(C)C)CC1`, the half-inhibitory concentration (IC50) was above 50 µM with A549; above 50 µM in assay [1]; above 50 µM with DU-145; 41.1 µM in assay [2]; above 50 µM with NCI-H292; 28.3 µM in the assay with NCI-H1299. This molecule also registered an IC50 in the assay on PC-3 above 50 µM.

With `CC(=O)O[C@]1(C)CCC(=C(C)C)C(=O)[C@@H]2O[C@@]2(C)C[C@H]2C[C@H](C)[C@@](O)(CC1)O2`, the half-inhibitory concentration (IC50) is above 50 µM with A549; above 50 µM in assay [1]; above 50 µM in the assay with DU-145; 37.1 µM in assay [2]; above 50 µM in the assay with NCI-H292; 23.5 µM in the assay with NCI-H1299. Besides, in the assay on PC-3, the half-inhibitory concentration (IC50) is above 50 µM.

`CC(=O)O[C@@]1(C)CCC/C(C)=C/CC[C@@]2(C)O[C@@H]2C(=O)C(=C(C)C)CC1`: the 50% inhibitory concentration (IC50) was above 50 µM in the assay with A549; above 50 µM in assay [1]; above 50 µM in the assay with DU-145; 47.1 µM in assay [2]; above 50 µM in the assay with NCI-H292; 41.6 µM with NCI-H1299. Further, the 50% inhibitory concentration (IC50) in the assay on PC-3 was above 50 µM.

As for `CC(C)=C1CC[C@]2(C)CC[C@]3(O[C@H](C[C@@H]3C)C[C@]3(C)O[C@H]3C1=O)O2`, the IC50 was above 50 µM in the assay on A549; above 50 µM in assay [1]; above 50 µM in the assay on DU-145; 36.4 µM in assay [2]; above 50 µM in the assay on NCI-H292; above 50 µM with NCI-H1299. In the assay with PC-3, this molecule showed a 50% inhibitory concentration (IC50) above 50 µM.

`CC(C)=C1CC[C@]2(C)CC[C@]3(O[C@H](C[C@H]3C)C[C@]3(C)O[C@H]3C1=O)O2`: the 50% inhibitory concentration (IC50) with A549 was above 50 µM; in assay [1], above 50 µM; in the assay on DU-145, above 50 µM; in assay [2] it was above 50 µM; with NCI-H292, 48.1 µM; in the assay with NCI-H1299, above 50 µM. In the assay with PC-3, this molecule came in with a half-maximal inhibitory concentration (IC50) above 50 µM.

Consider `CC(=O)O[C@H]1C[C@]2(C)O[C@H]2CC/C(C)=C/[C@@H](OC(C)=O)[C@]2(C)[C@@H]1[C@H]([C@]1(C)CO1)C[C@@H]2OC(C)=O`, for which the IC50 (in the assay with A549; in assay [1]; in the assay with DU-145; in assay [2]; with NCI-H292; with NCI-H1299) was above 50 µM each time. In addition, in the assay with PC-3, the half-maximal inhibitory concentration (IC50) is above 50 µM.

Turning to `CC(C)[C@H]1CC[C@]2(C)C[C@]3(O)C(=CC(=O)[C@H]3C)[C@@H](C)CC[C@@H]12` [ANADENSIN], the IC50 in the assay with A549 is above 50 µM; in assay [1], above 50 µM; in the assay with DU-145 it was above 50 µM; in assay [2], 31.1 µM; in the assay on NCI-H292, above 50 µM; in the assay on NCI-H1299, 34.7 µM. This molecule had an IC50 with PC-3 above 50 µM.

For the origin of these results see ChEMBL document CHEMBL3108663, “Cembrane-type diterpenoids from the Chinese liverworts Chandonanthus hirtellus and C. birmensis” (J Nat Prod, 2014).
